Measurements of several laboratories.
Each line is one published result; the experiments were not run side by side.
RPS6KA2 N-terminal kinase domain: Ribosomal protein S6 kinase alpha-2, N-terminal kinase domain (RPS6KA2, Homo sapiens, UniProt Q15349)
RPS6KA2: Ribosomal protein S6 kinase alpha-2 (RPS6KA2, Homo sapiens, UniProt Q15349)
RPS6KA2 C-terminal kinase domain: Ribosomal protein S6 kinase alpha-2, C-terminal kinase domain (RPS6KA2, Homo sapiens, UniProt Q15349)

SMILES	target	assay	conditions	endpoint	value
Nc1ncnc2occ(-c3ccc(NC(=O)Nc4cc(C(F)(F)F)ccc4F)cc3)c12	RPS6KA2 N-terminal kinase domain	cell-free assay, inhibitor	20 µM	remaining signal	0.6%
CC(C)(C)c1nc2c(s1)c1nc(N)ncc1c1ccc(NS(=O)(=O)c3c(F)cccc3F)c(F)c12	RPS6KA2	enzyme activity, inhibitor, radiometric	1 µM	remaining activity	84%
CN(C)C(=O)Cn1cc(-c2nc([C@@](C)(c3ccc(-c4cnc(N)nc4)cc3)C3CC3)no2)cn1	RPS6KA2 N-terminal kinase domain	cell-free assay, competition with immobilised ligand	1 µM	remaining binding	85%
CN(c1nccc(-c2cnn3ncccc23)n1)C1CC1	RPS6KA2 N-terminal kinase domain	binding, competition with immobilised ligand	1 µM	remaining binding	99%
CCCCN(CCCC)C(=O)CN1C[C@@H](c2cc(OC)c3c(c2)OCO3)[C@H](C(=O)O)[C@H]1CC(C)(C)CCC	RPS6KA2 C-terminal kinase domain	cell-free assay, competition with immobilised ligand	1 µM	remaining binding	90.2%
Cc1cnc(NC2CCOCC2)nc1-n1cnc(C(=O)NC(CN)c2cc(F)cc(Cl)c2)c1 (stereo not drawn)	RPS6KA2	enzyme activity, inhibitor, radiometric	1 µM	remaining activity	12%
CN(C)c1ncc(F)c(-c2cnn3ncccc23)n1	RPS6KA2 N-terminal kinase domain	binding, competition with immobilised ligand	1 µM	remaining binding	100%
CCN(CC)c1ccc(C2=NNC(=O)CC2C)cc1[N+](=O)[O-] (stereo not drawn)	RPS6KA2	enzyme activity, inhibitor	10 µM	remaining activity	98%
CO[C@@H](C)c1c(Nc2ccc([C@H](N(C)C(=O)C3CCS(=O)(=O)CC3)C(F)(F)F)cc2)cnc2cc(Cl)nn12	RPS6KA2 C-terminal kinase domain	cell-free assay, competition with immobilised ligand	1 µM	remaining binding	79%
Cc1ccc(C(=O)Nc2ccc(CN3CCN(C)CC3)c(C(F)(F)F)c2)cc1C#Cc1cnc2cccnn12	RPS6KA2	enzyme activity, inhibitor	23.5 nM	activity vs control	98%
CNCc1ccc(-c2cc(-c3nc(-c4ccc(S(=O)(=O)C(C)C)cc4)cnc3N)on2)cc1	RPS6KA2	enzyme activity, inhibitor	2 µM	inhibition	49%
C[C@@H]1CN(c2cc(-c3n[nH]c4ccc(OC5(C)CC5)cc34)ncn2)C[C@H](C)O1	RPS6KA2 C-terminal kinase domain	cell-free assay, competition with immobilised ligand	0.1 µM	remaining binding	100%
Cc1cnn2ncc(-c3ccnc(N(C)C)n3)c2c1	RPS6KA2 N-terminal kinase domain	binding, competition with immobilised ligand	1 µM	remaining binding	85%
CCCOc1ccc(OC)c(F)c1C(=O)c1ccc(C(=O)N[C@@H]2CNC[C@H]2NC(=O)c2ccc3[nH]ncc3c2)cc1	RPS6KA2	enzyme activity, inhibitor	10 µM	remaining activity	6%
COc1cc2ncnc(Nc3ccc(Oc4ccccc4)cc3C)c2cc1OC	RPS6KA2	enzyme activity, inhibitor	1 µM	inhibition	3%
C[C@@H]1CCN(c2nccc(-c3cnn4ncccc34)n2)C1	RPS6KA2 C-terminal kinase domain	binding, competition with immobilised ligand	1 µM	remaining binding	45%
NS(=O)(=O)c1cc(NC(=O)C2(c3ccccc3Cl)CC2)ccc1Oc1cccc(Cl)c1	RPS6KA2 C-terminal kinase domain	cell-free assay, competition with immobilised ligand	1 µM	remaining binding	100%
N[C@H]1CCN(c2nccc(-c3cnn4ncccc34)n2)C1	RPS6KA2 N-terminal kinase domain	binding, competition with immobilised ligand	1 µM	remaining binding	85%
Cc1ccc(Nc2nccc(N(C)c3ccc4c(C)n(C)nc4c3)n2)cc1S(N)(=O)=O	RPS6KA2	enzyme activity, inhibitor	0.3 µM	inhibition	27%
COc1ccc2c(O[C@@H]3C[C@H]4C(=O)N[C@]5(C(=O)O)CC5/C=C\CCCCC[C@H](NC(=O)OC5CCCC5)C(=O)N4C3)cc(-c3csc(NC(=O)C(C)C)n3)nc2c1C (stereo partly drawn)	RPS6KA2 N-terminal kinase domain	cell-free assay, competition with immobilised ligand	1 µM	remaining binding	100%
F[C@@H]1CCN(c2nccc(-c3cnn4ncccc34)n2)C1	RPS6KA2 N-terminal kinase domain	binding, competition with immobilised ligand	1 µM	remaining binding	93%
O=C(O)[C@@H]1[C@@H](Cn2nnc3ccccc3c2=O)CC[C@H]1C(=O)c1ccc(OCCC2CCOCC2)cc1	RPS6KA2 C-terminal kinase domain	cell-free assay, competition with immobilised ligand	1 µM	remaining binding	100%
COc1cc(Cl)c(C(=O)N[C@@H](CN[C@H]2CC[C@@H](N)CC2)Cc2ccc(C#N)cc2)cc1-c1ccc(CN[C@H](C)c2ccc(C)cc2)o1	RPS6KA2	enzyme activity, inhibitor	1 µM	remaining activity	106%
CCCS(=O)(=O)Nc1ccc(F)c(C(=O)c2c[nH]c3ncc(-c4ccc(Cl)cc4)cc23)c1F	RPS6KA2	enzyme activity, inhibitor	1 µM	inhibition	< 10%
